Measurements reported in ChEMBL document CHEMBL2146464, “Structure-activity relationship study of nitrosopyrimidines acting as antifungal agents” (Bioorg Med Chem, 2012).
Converted amounts (≈) assume the structure as drawn. The source made the active and inactive calls. The rule behind the calls is not given here.

Columns and labels:
Cryptococcus neoformans [1] = assay: Antifungal activity against Cryptococcus neoformans ATCC 32264 after 48 hrs by microplate reader analysis; type: functional; conditions: ATCC 32264, 48 h
Summary of the method: (§1)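 Microplate growth-inhibition assay in RPMI-1640, compound at final 250–0.98 µg/mL (DMSO ≤1%). Inoculum 1–5 × 10³ CFU/mL. Sterility and DMSO growth controls included. Percent inhibition is computed from blank-corrected OD relative to the growth control, tested in duplicate.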

Nannizzia gypsea [2] = assay: Antifungal activity against Microsporum gypseum CCC 115 by NCCLS broth microdilution method; type: functional; conditions: read-out: MIC100
Summary of the method: (§2)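 MIC by broth microdilution per NCCLS M27-A3/M38-A2 in RPMI-1640 buffered to pH 7.0 with MOPS. Twofold dilutions from 250–0.98 µg/mL, final DMSO ≤1%. Inoculum 1–5 × 10³ CFU/mL. Incubated in a moist dark chamber, 30 °C for Aspergillus and 28–30 °C for dermatophytes. Read visually when control growth allowed. Endpoint is the lowest concentration giving total inhibition of visible growth (MIC100).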

Candida albicans [3] = assay: Antifungal activity against Candida albicans ATCC 10231 assessed as growth inhibition at 3.9 ug/mL after 24 hrs by microplate reader analysis; type: functional; conditions: ATCC 10231, 24 h, read-out: GI
Summary of the method: (§3)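 96-well RPMI-1640 wells with compound at final 250–0.98 µg/mL (DMSO ≤1%). Inoculum 100 µL, 1–5 × 10³ CFU/mL, 200 µL final. Each well includes growth (DMSO, no compound) and sterility controls. % inhibition = 100 − (CTW−SCW)/(GCW−SCW) × 100, run in duplicate.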

Candida albicans [4] = assay: Antifungal activity against Candida albicans ATCC 10231 assessed as growth inhibition at 31.25 ug/mL after 24 hrs by microplate reader analysis; type: functional; conditions: ATCC 10231, 24 h, read-out: GI; summary of the method: as §3
Candida albicans [5] = assay: Fungicidal activity against Candida albicans ATCC 10231 after 48 hrs by agar plate dilution method; type: functional; conditions: ATCC 10231, 48 h
Summary of the method: (§4)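 MFC: after the microdilution MIC, material from each clear well was plated onto RPMI-1640 agar buffered with MOPS. Plates incubated at 30 °C and read after 48 h. MFC is the lowest concentration giving total inhibition of visible growth.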

Cryptococcus neoformans [6] = assay: Antifungal activity against Cryptococcus neoformans ATCC 32264 assessed as growth inhibition at 125 ug/mL after 48 hrs by microplate reader analysis; type: functional; conditions: ATCC 32264, 48 h, read-out: GI; summary of the method: as §1
Candida albicans [7] = assay: Antifungal activity against Candida albicans ATCC 10231 assessed as growth inhibition at 62.5 ug/mL after 24 hrs by microplate reader analysis; type: functional; conditions: ATCC 10231, 24 h, read-out: GI; summary of the method: as §3
Cryptococcus neoformans [8] = assay: Fungicidal activity against Cryptococcus neoformans ATCC 32264 after 48 hrs by agar plate dilution method; type: functional; conditions: ATCC 32264, 48 h; summary of the method: as §4
Cryptococcus neoformans [9] = assay: Antifungal activity against Cryptococcus neoformans ATCC 32264 assessed as growth inhibition at 31.25 ug/mL after 48 hrs by microplate reader analysis; type: functional; conditions: ATCC 32264, 48 h, read-out: GI; summary of the method: as §1
Cryptococcus neoformans [10] = assay: Antifungal activity against Cryptococcus neoformans ATCC 32264 assessed as growth inhibition at 250 ug/mL after 48 hrs by microplate reader analysis; type: functional; conditions: ATCC 32264, 48 h, read-out: GI; summary of the method: as §1
Candida albicans [11] = assay: Antifungal activity against Candida albicans ATCC 10231 after 24 hrs by microplate reader analysis; type: functional; conditions: ATCC 10231, 24 h; summary of the method: as §3
Candida albicans [12] = assay: Antifungal activity against Candida albicans ATCC 10231 after 48 hrs by NCCLS broth microdilution method; type: functional; conditions: ATCC 10231, 48 h, read-out: MIC100
Summary of the method: (§5)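 Yeast MIC by NCCLS M27-A3 broth microdilution in RPMI-1640 buffered to pH 7.0 with MOPS. Twofold dilutions of 250–0.98 µg/mL, final DMSO ≤1%. Inoculum 1–5 × 10³ CFU/mL. Incubated at 30 °C in a moist dark chamber. Read visually at 48 h. MIC100 is the lowest concentration with no visible growth versus drug-free control.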

Candida tropicalis [13] = assay: Antifungal activity against Candida tropicalis by microplate reader analysis; type: functional
Candida tropicalis [14] = assay: Antifungal activity against Candida tropicalis after 48 hrs by NCCLS broth microdilution method; type: functional; conditions: read-out: MIC100; summary of the method: as §5
Cryptococcus neoformans [15] = assay: Antifungal activity against Cryptococcus neoformans ATCC 32264 assessed as growth inhibition at 15.6 ug/mL after 48 hrs by microplate reader analysis; type: functional; conditions: ATCC 32264, 48 h, read-out: GI; summary of the method: as §1
[16] = Acute toxicity in bony fish assessed as mortality at 5 ug/mL after 96 hrs; conditions: actinopterygii; read-out: Activity
Summary of the method: (§6)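 Guppy (Poecilia reticulata) acute static exposure: 10 fish per concentration in 2 L wide-mouthed jars holding the test solution. Compounds were added from […] to give the final concentrations. Dead fish were counted and removed every 24 h, with general condition noted; percentage mortality was scored at 96 h. Two experiments, each in triplicate.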

Cryptococcus neoformans [17] = assay: Antifungal activity against Cryptococcus neoformans ATCC 32264 assessed as growth inhibition at 7.8 ug/mL after 48 hrs by microplate reader analysis; type: functional; conditions: ATCC 32264, 48 h, read-out: GI; summary of the method: as §1
Trichophyton rubrum [18] = assay: Antifungal activity against Trichophyton rubrum CCC 110 by NCCLS broth microdilution method; type: functional; conditions: read-out: MIC100; summary of the method: as §2
Cryptococcus neoformans [19] = assay: Antifungal activity against Cryptococcus neoformans ATCC 32264 assessed as growth inhibition at 3.9 ug/mL after 48 hrs by microplate reader analysis; type: functional; conditions: ATCC 32264, 48 h, read-out: GI; summary of the method: as §1
Trichophyton rubrum [20] = assay: Fungicidal activity against Trichophyton rubrum CCC 110 after 48 hrs by agar plate dilution method; type: functional; conditions: CCC 110, 48 h
Summary of the method: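 Samples from each clear well of the MIC broth microdilution tray were plated onto RPMI-1640 agar buffered with MOPS. That tray had compounds twofold diluted in RPMI (pH 7.0, MOPS) from 250–0.98 µg/mL with inoculum of 1–5 × 10³ CFU/mL, incubated at 28–30 °C for dermatophytes. Plates were incubated at 30 °C and read at 48 h. MFC was taken as the lowest concentration giving total inhibition of visible growth.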

Candida tropicalis [21] = assay: Fungicidal activity against Candida tropicalis after 48 hrs by agar plate dilution method; type: functional; summary of the method: as §4
Aspergillus flavus = assay: Antifungal activity against Aspergillus flavus ATCC 9170 at 0.98 to 250 ug/mL by NCCLS broth microdilution method; type: functional, organism-based; summary of the method: as §2
Candida tropicalis [22] = assay: Antifungal activity against Candida tropicalis assessed as growth inhibition at 3.9 ug/mL by microplate reader analysis; type: functional; conditions: read-out: GI
[23] = test system: Trichophyton mentagrophytes; assay: Fungicidal activity against Trichophyton mentagrophytes ATCC 9972 after 48 hrs by agar plate dilution method; type: functional; conditions: ATCC 9972, 48 h; summary of the method: as §4
Candida albicans [24] = assay: Antifungal activity against Candida albicans ATCC 10231 assessed as growth inhibition at 250 ug/mL after 24 hrs by microplate reader analysis; type: functional; conditions: ATCC 10231, 24 h, read-out: GI; summary of the method: as §3
Aspergillus fumigatus = assay: Antifungal activity against Aspergillus fumigatus ATCC 26934 at 0.98 to 250 ug/mL by NCCLS broth microdilution method; type: functional, organism-based; summary of the method: as §2
Cryptococcus neoformans [25] = assay: Antifungal activity against Cryptococcus neoformans ATCC 32264 assessed as growth inhibition at 62.5 ug/mL after 48 hrs by microplate reader analysis; type: functional; conditions: ATCC 32264, 48 h, read-out: GI; summary of the method: as §1
Candida tropicalis [26] = assay: Antifungal activity against Candida tropicalis assessed as growth inhibition at 62.5 ug/mL by microplate reader analysis; type: functional; conditions: read-out: GI
[27] = test system: Trichophyton mentagrophytes; assay: Antifungal activity against Trichophyton mentagrophytes ATCC 9972 by NCCLS broth microdilution method; type: functional; conditions: read-out: MIC100; summary of the method: as §2
Candida tropicalis [28] = assay: Antifungal activity against Candida tropicalis assessed as growth inhibition at 250 ug/mL by microplate reader analysis; type: functional; conditions: read-out: GI
Candida tropicalis [29] = assay: Antifungal activity against Candida tropicalis assessed as growth inhibition at 31.25 ug/mL by microplate reader analysis; type: functional; conditions: read-out: GI
Nannizzia gypsea [30] = assay: Fungicidal activity against Microsporum gypseum CCC 115 after 48 hrs by agar plate dilution method; type: functional; conditions: CCC 115, 48 h; summary of the method: as §4
Candida tropicalis [31] = assay: Antifungal activity against Candida tropicalis assessed as growth inhibition at 125 ug/mL by microplate reader analysis; type: functional; conditions: read-out: GI
[32] = Acute toxicity in bony fish assessed as mortality at 35 ug/mL after 96 hrs; conditions: actinopterygii; read-out: Activity; summary of the method: as §6
Candida albicans [33] = assay: Antifungal activity against Candida albicans ATCC 10231 assessed as growth inhibition at 125 ug/mL after 24 hrs by microplate reader analysis; type: functional; conditions: ATCC 10231, 24 h, read-out: GI; summary of the method: as §3
Candida tropicalis [34] = assay: Antifungal activity against Candida tropicalis assessed as growth inhibition at 7.8 ug/mL by microplate reader analysis; type: functional; conditions: read-out: GI
Candida albicans [35] = assay: Antifungal activity against Candida albicans ATCC 10231 assessed as growth inhibition at 7.8 ug/mL after 24 hrs by microplate reader analysis; type: functional; conditions: ATCC 10231, 24 h, read-out: GI; summary of the method: as §3
Cryptococcus neoformans [36] = assay: Antifungal activity against Cryptococcus neoformans ATCC 32264 after 48 hrs by NCCLS broth microdilution method; type: functional; conditions: ATCC 32264, 48 h, read-out: MIC100; summary of the method: as §5
Candida tropicalis [37] = assay: Antifungal activity against Candida tropicalis assessed as growth inhibition at 15.6 ug/mL by microplate reader analysis; type: functional; conditions: read-out: GI
Candida albicans [38] = assay: Antifungal activity against Candida albicans ATCC 10231 assessed as growth inhibition at 15.6 ug/mL after 24 hrs by microplate reader analysis; type: functional; conditions: ATCC 10231, 24 h, read-out: GI; summary of the method: as §3
Aspergillus niger = assay: Antifungal activity against Aspergillus niger ATCC 9029 at 0.98 to 250 ug/mL by NCCLS broth microdilution method; type: functional, organism-based; summary of the method: as §2

COc1nc(N)c(N=O)c(Nc2ccccc2)n1
MIC50 (Cryptococcus neoformans [1]): 1.95 µg/mL (≈ 7.95 µM)
MIC (Nannizzia gypsea [2]): 62.5 µg/mL (≈ 255 µM)
inhibition of growth at 3.9 µg/mL (Candida albicans [3]): 4.7%
inhibition of growth at 31.25 µg/mL (Candida albicans [4]): 100%
MFC (Candida albicans [5]): 31.2 µg/mL (≈ 127 µM)
inhibition of growth at 125 µg/mL (Cryptococcus neoformans [6]): 100%
inhibition of growth at 62.5 µg/mL (Candida albicans [7]): 100%
MFC (Cryptococcus neoformans [8]): 62.5 µg/mL (≈ 255 µM)
inhibition of growth at 31.25 µg/mL (Cryptococcus neoformans [9]): 100%
inhibition of growth at 250 µg/mL (Cryptococcus neoformans [10]): 100%
MIC50 (Candida albicans [11]): 7.8 µg/mL (≈ 31.8 µM)
MIC (Candida albicans [12]): 31.2 µg/mL (≈ 127 µM)
MIC50 (Candida tropicalis [13]): 7.8 µg/mL (≈ 31.8 µM)
MIC (Candida tropicalis [14]): 31.2 µg/mL (≈ 127 µM)
inhibition of growth at 15.6 µg/mL (Cryptococcus neoformans [15]): 100%
mortality at 96 h, 5 ug/mL [16]: 0%
inhibition of growth at 7.8 µg/mL (Cryptococcus neoformans [17]): 91.2%
MIC (Trichophyton rubrum [18]): 125 µg/mL (≈ 510 µM)
inhibition of growth at 3.9 µg/mL (Cryptococcus neoformans [19]): 76.2%
MFC (Trichophyton rubrum [20]): 250 µg/mL (≈ 1020 µM)
MFC (Candida tropicalis [21]): 31.2 µg/mL (≈ 127 µM)
Activity (Aspergillus flavus): inactive
inhibition of growth at 3.9 µg/mL (Candida tropicalis [22]): 4.1%
MFC [23]: 250 µg/mL (≈ 1020 µM)
inhibition of growth at 250 µg/mL (Candida albicans [24]): 100%
Activity (Aspergillus fumigatus): inactive
inhibition of growth at 62.5 µg/mL (Cryptococcus neoformans [25]): 100%
inhibition of growth at 62.5 µg/mL (Candida tropicalis [26]): 100%
MIC [27]: 125 µg/mL (≈ 510 µM)
inhibition of growth at 250 µg/mL (Candida tropicalis [28]): 100%
inhibition of growth at 31.25 µg/mL (Candida tropicalis [29]): 100%
MFC (Nannizzia gypsea [30]): 62.5 µg/mL (≈ 255 µM)
inhibition of growth at 125 µg/mL (Candida tropicalis [31]): 100%
mortality at 96 h, 35 ug/mL [32]: 0%
inhibition of growth at 125 µg/mL (Candida albicans [33]): 100%
inhibition of growth at 7.8 µg/mL (Candida tropicalis [34]): 87.2%
inhibition of growth at 7.8 µg/mL (Candida albicans [35]): 85%
MIC (Cryptococcus neoformans [36]): 15.6 µg/mL (≈ 63.6 µM)
inhibition of growth at 15.6 µg/mL (Candida tropicalis [37]): 88.2%
inhibition of growth at 15.6 µg/mL (Candida albicans [38]): 98.1%
Activity (Aspergillus niger): inactive
